Assay results taken from ChEMBL document CHEMBL1143109, “Discovery of novel orally active ureido NPY Y5 receptor antagonists” (Bioorg Med Chem Lett, 2008).
Active and inactive are the calls of the source. The rule behind the calls is not given here.

Experiments:
[1] = Inhibition of potassium channel at 10 uM
Summary of the method: (§1)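 Counterscreen panel of 60 receptors, enzymes and ion channels; inhibition of binding measured at 10 µM.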

[2] = molecular target: 5-hydroxytryptamine receptor 2A (Homo sapiens) (UniProt P28223); experiment: Inhibition of 5HT2A receptor at 10 uM; summary of the method: as §1
[3] = molecular target: 5-hydroxytryptamine receptor 6 (Homo sapiens) (UniProt P50406); experiment: Inhibition of 5HT6 receptor at 10 uM; summary of the method: as §1
[4] = molecular target: T1, 5-hydroxytryptamine receptor 3A (Homo sapiens) (UniProt P46098); experiment: Inhibition of 5HT3 receptor at 10 uM; summary of the method: as §1
T1 sequence (whole entry): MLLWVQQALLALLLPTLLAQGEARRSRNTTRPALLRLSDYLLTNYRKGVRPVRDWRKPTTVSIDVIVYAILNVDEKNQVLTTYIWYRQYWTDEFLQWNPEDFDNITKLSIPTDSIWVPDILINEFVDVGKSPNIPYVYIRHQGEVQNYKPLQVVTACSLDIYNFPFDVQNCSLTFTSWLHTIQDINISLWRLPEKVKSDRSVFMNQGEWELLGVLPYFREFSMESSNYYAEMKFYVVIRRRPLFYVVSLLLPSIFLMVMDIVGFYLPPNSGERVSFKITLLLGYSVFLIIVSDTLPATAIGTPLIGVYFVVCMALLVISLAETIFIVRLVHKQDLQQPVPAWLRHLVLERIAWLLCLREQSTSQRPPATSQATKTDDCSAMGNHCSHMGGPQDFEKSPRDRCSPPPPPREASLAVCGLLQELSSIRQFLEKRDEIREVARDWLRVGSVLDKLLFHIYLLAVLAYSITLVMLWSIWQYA

[5] = molecular target: 5-hydroxytryptamine receptor 5A (Homo sapiens) (UniProt P47898); experiment: Inhibition of 5HT5A receptor at 10 uM; summary of the method: as §1
[6] = Drug level in plasma of Sprague-Dawley DIO rat at 10 mg/kg/day, po after 28 days; type: ADME, organism-based; parameters: route oral
Summary of the method: (§2)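 DIO rats weighing 700–800 g at start, n = 12/group, food and water ad libitum. Compound admixed into low fat diet for 28 days; delivered doses (1, 3 or 10 mg/kg/day) calculated from food consumption. Body composition by DEXA scanning, expressed as percent change from day 0 baseline; average plasma levels taken at the 10 mg/kg/day dose.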

Rattus norvegicus [7] = experiment: Increase in lean body mass in Sprague-Dawley DIO rat at 10 mg/kg/day, po after 28 days; type: functional, organism-based; summary of the method: as §2
Rattus norvegicus [8] = experiment: Reduction in body weight gain in po dosed Sprague-Dawley DIO rat after 28 days relative to control; type: functional, organism-based; summary of the method: as §2
[9] = molecular target: Neuropeptide Y receptor type 5 (Homo sapiens, UniProt Q15761); experiment: Displacement of [125]PYY from human chimeric NPY Y5 receptor expressed in CHOK1 cells; type: cell-based; details: cho-k1
Summary of the method: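 Binding to human chimeric Y5 receptor expressed in CHO-K1 cells; Ki values are the average of two determinations.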

[10] = molecular target: T2, Neuropeptide Y receptor type 2 (Homo sapiens, UniProt P49146); experiment: Binding affinity to human NPY Y2 receptor
T2 sequence (P49146 whole entry): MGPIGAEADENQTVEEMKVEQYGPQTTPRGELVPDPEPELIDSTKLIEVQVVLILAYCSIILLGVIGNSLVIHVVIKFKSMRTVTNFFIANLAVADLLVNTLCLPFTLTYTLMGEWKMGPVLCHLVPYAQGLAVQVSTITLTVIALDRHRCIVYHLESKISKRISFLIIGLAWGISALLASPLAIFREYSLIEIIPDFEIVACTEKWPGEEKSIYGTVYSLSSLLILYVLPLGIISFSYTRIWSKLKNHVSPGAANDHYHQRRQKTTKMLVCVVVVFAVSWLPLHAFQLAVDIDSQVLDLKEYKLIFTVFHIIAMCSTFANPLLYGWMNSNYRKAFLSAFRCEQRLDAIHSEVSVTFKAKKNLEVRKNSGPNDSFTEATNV

[11] = molecular target: Sodium-dependent noradrenaline transporter (Homo sapiens) (UniProt P23975); experiment: Inhibition of norepinephrine transporter at 10 uM; summary of the method: as §1
[12] = Ratio of drug level in brain to plasma in po dosed rat; type: ADME, organism-based; details: read-out: BPR
[13] = Bioavailability in Beagle dog; type: ADME, organism-based, Canis lupus familiaris; details: in vivo
[14] = molecular target: Neuropeptide Y receptor type 4 (Homo sapiens, UniProt P50391); experiment: Binding affinity to human NPY Y4 receptor
[15] = Half life in Beagle dog; type: ADME, organism-based, Canis lupus familiaris; details: in vivo
[16] = molecular target: T3, 5-hydroxytryptamine receptor 2C (Homo sapiens) (UniProt P28335); experiment: Inhibition of 5HT2C receptor at 10 uM; summary of the method: as §1
T3 sequence (whole entry): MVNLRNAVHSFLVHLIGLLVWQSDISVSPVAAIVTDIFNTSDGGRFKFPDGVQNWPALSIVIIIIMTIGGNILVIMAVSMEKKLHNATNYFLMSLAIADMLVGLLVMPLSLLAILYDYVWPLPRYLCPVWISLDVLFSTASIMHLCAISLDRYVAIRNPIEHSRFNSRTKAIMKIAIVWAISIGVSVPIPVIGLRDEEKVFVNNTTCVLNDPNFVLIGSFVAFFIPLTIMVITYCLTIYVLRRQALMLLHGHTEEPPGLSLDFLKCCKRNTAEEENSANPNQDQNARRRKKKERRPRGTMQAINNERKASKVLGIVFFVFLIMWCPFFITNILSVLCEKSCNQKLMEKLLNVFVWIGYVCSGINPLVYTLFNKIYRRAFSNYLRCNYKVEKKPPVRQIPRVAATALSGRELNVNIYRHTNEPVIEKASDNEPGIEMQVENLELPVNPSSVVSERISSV

[17] = Inhibition of calcium channel at 10 uM; summary of the method: as §1
Rattus norvegicus [18] = experiment: Reduction in food intake in Sprague-Dawley DIO rat at 10 mg/kg/day, po after 28 days relative to control; type: functional, organism-based; summary of the method: as §2
[19] = molecular target: 5-hydroxytryptamine receptor 2B (Homo sapiens) (UniProt P41595); experiment: Inhibition of 5HT2B receptor at 10 uM; summary of the method: as §1
GABA transporter = experiment: Inhibition of GABA transporter at 10 uM
Rattus norvegicus [20] = experiment: Decrease in adipose mass in po dosed Sprague-Dawley DIO rat after 28 days; type: functional, organism-based; summary of the method: as §2
[21] = Bioavailability in po dosed rat; type: ADME, organism-based; details: in vivo
Rattus norvegicus [22] = experiment: Blockade of D-Trp[34]-NPY-induced food intake in po dosed rat; type: functional
[23] = Half life in iv dosed rat; type: ADME, organism-based; details: in vivo

Chain of Neuropeptide Y receptor type 4 (P50391 whole entry): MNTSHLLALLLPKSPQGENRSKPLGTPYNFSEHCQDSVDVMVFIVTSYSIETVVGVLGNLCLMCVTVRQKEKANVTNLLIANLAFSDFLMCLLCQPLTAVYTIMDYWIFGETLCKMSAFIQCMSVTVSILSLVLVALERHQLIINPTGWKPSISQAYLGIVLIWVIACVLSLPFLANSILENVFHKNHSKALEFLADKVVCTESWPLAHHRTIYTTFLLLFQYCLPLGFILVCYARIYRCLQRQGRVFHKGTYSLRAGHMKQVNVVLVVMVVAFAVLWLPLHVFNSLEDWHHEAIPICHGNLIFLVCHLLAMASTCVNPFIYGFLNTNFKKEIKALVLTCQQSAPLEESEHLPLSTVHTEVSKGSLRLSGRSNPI
Chain of Sodium-dependent noradrenaline transporter (Homo sapiens) (P23975 whole entry): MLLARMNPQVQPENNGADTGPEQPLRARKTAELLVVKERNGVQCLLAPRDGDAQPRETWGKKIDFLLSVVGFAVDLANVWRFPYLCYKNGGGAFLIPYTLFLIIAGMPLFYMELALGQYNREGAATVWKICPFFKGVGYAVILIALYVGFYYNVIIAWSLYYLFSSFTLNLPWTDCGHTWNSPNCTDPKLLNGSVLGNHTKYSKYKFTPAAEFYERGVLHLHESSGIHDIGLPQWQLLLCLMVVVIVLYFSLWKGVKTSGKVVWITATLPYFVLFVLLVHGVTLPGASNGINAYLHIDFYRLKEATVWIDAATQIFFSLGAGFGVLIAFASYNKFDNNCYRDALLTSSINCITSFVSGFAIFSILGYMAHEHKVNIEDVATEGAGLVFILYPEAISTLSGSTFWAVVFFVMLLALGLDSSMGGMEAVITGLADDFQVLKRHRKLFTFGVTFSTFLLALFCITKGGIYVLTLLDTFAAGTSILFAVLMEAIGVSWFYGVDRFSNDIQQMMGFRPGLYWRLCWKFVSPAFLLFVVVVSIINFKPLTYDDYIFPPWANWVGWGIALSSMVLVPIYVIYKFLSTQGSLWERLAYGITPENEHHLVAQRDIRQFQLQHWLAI
Chain of 5-hydroxytryptamine receptor 2A (Homo sapiens) (P28223 whole entry): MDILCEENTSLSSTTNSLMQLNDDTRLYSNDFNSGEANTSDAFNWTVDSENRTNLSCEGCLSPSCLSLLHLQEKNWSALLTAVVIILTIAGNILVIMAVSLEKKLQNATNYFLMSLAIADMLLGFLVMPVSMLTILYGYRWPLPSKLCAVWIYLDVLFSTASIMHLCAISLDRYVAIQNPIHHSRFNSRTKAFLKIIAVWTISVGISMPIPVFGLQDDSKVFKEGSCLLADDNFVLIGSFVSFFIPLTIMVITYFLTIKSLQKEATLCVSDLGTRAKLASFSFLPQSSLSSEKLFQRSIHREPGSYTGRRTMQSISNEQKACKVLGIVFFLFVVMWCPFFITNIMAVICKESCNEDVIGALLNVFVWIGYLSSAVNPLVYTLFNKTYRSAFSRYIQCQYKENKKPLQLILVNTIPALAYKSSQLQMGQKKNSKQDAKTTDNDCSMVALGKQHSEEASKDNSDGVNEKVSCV
Chain of 5-hydroxytryptamine receptor 2B (Homo sapiens) (P41595 whole entry): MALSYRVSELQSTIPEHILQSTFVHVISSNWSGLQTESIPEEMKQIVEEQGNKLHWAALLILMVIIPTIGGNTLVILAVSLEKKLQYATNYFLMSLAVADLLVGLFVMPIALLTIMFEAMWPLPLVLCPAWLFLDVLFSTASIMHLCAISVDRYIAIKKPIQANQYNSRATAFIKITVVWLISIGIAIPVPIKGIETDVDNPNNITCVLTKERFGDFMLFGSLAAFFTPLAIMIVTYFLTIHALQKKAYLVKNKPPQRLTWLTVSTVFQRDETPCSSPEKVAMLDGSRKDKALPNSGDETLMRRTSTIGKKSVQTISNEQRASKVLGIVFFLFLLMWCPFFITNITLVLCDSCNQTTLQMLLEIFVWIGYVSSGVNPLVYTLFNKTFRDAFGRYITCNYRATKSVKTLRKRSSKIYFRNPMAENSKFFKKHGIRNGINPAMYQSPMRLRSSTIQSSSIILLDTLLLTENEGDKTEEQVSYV
Chain of Neuropeptide Y receptor type 5 (Q15761 whole entry, looked up): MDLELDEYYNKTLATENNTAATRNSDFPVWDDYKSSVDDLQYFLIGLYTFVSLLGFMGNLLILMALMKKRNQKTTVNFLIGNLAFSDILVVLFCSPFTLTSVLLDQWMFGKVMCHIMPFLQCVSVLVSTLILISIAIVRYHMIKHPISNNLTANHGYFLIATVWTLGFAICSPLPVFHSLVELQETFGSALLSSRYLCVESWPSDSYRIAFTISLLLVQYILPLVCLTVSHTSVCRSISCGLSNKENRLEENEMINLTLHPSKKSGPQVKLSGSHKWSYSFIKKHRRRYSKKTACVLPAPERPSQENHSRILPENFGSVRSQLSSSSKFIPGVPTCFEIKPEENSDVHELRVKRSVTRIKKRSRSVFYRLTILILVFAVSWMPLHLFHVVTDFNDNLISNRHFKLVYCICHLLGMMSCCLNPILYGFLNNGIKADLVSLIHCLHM
Chain of 5-hydroxytryptamine receptor 6 (Homo sapiens) (P50406 whole entry): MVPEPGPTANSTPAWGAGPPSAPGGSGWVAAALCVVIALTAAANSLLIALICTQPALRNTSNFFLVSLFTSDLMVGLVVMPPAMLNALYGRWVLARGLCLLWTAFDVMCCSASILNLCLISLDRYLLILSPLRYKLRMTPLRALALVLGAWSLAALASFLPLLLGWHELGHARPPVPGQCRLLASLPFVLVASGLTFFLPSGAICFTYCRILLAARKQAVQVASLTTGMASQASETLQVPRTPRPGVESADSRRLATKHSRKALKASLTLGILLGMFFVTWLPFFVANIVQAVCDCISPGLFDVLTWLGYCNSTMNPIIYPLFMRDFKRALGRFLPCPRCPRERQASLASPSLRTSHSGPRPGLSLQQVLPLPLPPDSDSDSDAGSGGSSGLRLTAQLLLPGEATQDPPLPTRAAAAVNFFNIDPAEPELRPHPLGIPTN
Chain of 5-hydroxytryptamine receptor 5A (Homo sapiens) (P47898 whole entry): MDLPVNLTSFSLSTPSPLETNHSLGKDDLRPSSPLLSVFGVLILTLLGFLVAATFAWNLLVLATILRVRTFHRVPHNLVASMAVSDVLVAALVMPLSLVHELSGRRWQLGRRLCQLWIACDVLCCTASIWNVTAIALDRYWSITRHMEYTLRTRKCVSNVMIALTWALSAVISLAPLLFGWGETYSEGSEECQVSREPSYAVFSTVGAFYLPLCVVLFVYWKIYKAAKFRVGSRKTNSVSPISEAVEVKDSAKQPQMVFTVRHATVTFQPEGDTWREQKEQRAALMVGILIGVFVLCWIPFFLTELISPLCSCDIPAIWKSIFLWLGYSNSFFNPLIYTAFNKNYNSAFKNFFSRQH

inhibition [1]: < 25%
inhibition [2]: < 10%
inhibition [3]: < 10%
inhibition [4]: < 10%
inhibition [5]: < 10%
concentration at 672 h [6]: 13 µM
Ki [9]: 0.0018 µM
Ki [10]: > 10 µM
inhibition [11]: < 10%
Kp [12]: 0.3
bioavailability [13]: 94%
Ki [14]: > 10 µM
half-life [15]: 24 h
inhibition [16]: < 10%
inhibition [17]: < 25%
inhibition [19]: < 10%
inhibition (GABA transporter): < 10%
bioavailability [21]: 100%
half-life [23]: 1.4 h
Structure (SMILES): CC(=O)N1CCC(N(C)C(=O)N[C@H]2CC[C@H](c3cc(F)cc(F)c3)CC2)CC1
Activity (Rattus norvegicus [7]): Active
Activity (Rattus norvegicus [8]): Dose-dependent effect
Activity (Rattus norvegicus [18]): Dose-dependent effect
Activity (Rattus norvegicus [20]): Dose-dependent effect
ED50 (Rattus norvegicus [22]): 2.3 mg/kg
